# Most compounds without a hit are left out; they make up all but 2.5% or so of the library.
# SENP1 FRET inh: human SENP1 catalytic domain inhibitors, primary screen, biochemical, FRET, uHTS; Sentrin-specific protease 1 (Homo sapiens), Q9P0U3; recombinant SENP1 catalytic domain, CyPet-SUMO1-YPet FRET cleavage; inhibition, % at 10 µM; 360,000 tested, 0.21% active; AID 624204, 2012;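 active means inhibition at least 30% at 10 µM, raw YFP signal under a set limit, fluorescence ratio 0.5 to 1.5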;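 further: 0% = enzyme with DMSO and 100% = no enzyme wells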
#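 System: Recombinant human SENP1 catalytic domain, His6-tagged | Incubation: Enzyme reaction for 50 min at room temperature, dark | Medium: Tris pH 8 with BME, BSA, NP40 and catalase | Also added: 25 nM SUMO1 FRET substrate | Compound: 10 µM single point, 0.5% DMSO | Measured by: FRET fluorescence in CFP and YFP emission channels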
# SENP8 block-1: SENP8 protease inhibitors, primary screen, biochemical, luminescence; Sentrin-specific protease 8 (Homo sapiens), Q96LD8; purified SENP8, Z-RLRGG-aminoluciferin cleavage; inhibition, % at 10 µM; 330,000 tested, 1.2% active; AID 2540, 2010; in the data active means inhibition above about 50%
# SENP7 inh: SENP7 protease inhibitors, primary screen, biochemical, luminescence, uHTS | Sentrin-specific protease 7 (Homo sapiens), Q9BQF6 | recombinant SENP7, Z-RLRGG-aminoluciferin luminescence, 40 min | inhibition, % at 5 µM | 330,000 tested, 1.5% active | AID 434973, 2010;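 active means inhibition above about 50% at the single test dose, limit read from the data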;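 further: plate controls were DMSO with enzyme for no effect and no enzyme buffer wells for full effect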
# SENP8 block-2: human SENP8 protease inhibitors, primary screen, biochemical, fluorescence, Nedd8 protein substrate, uHTS | Sentrin-specific protease 8 (Homo sapiens), Q96LD8 | recombinant SENP8 | inhibition, % at 20 µM | 360,000 tested, 0.64% active | AID 602440, 2012; in the data active means inhibition mostly above about 40%, no sharp cut-off; inactive means mostly below about 27%
# SENP6 inh: SENP6 protease inhibitors, primary screen, biochemical, luminescence, uHTS. 330,000 tested, 1.8% active. inhibition, % at 10 µM. Recombinant SENP6 catalytic domain, aminoluciferin luminescence;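 active means inhibition above about 50% at the single tested dose, limit read from the data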;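 further: plate controls were DMSO wells with enzyme for no effect and DMSO wells lacking enzyme for full effect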
# Target sequence (Q9GZR1 628-1112 limits assumed): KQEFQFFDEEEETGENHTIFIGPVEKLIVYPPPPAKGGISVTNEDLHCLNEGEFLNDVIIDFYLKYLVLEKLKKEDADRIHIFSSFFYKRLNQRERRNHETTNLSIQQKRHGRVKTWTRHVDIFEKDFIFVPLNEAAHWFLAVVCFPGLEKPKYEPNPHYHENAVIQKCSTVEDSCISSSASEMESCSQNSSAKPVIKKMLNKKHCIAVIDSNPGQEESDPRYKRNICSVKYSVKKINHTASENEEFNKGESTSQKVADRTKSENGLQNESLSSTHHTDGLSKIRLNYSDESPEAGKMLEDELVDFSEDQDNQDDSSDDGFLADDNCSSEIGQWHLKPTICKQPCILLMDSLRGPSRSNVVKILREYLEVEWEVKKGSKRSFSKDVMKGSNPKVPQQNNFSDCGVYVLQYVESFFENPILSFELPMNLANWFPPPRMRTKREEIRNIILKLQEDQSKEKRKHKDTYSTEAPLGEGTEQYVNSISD
# * = called active by the depositor; i = inactive; x = no result shown.
SMILES,SENP1 FRET inh,SENP8 block-1,SENP7 inh,SENP8 block-2,SENP6 inh
COc1ccc(OC)c(CN2C(=O)CSCC2(C)C(=O)NCc2ccccc2)c1 (stereo not given),0,x,x,22,x
Cn1c(=O)c2c(nc(NCc3ccccc3)n2C)n(C)c1=O,2,-3,-4,10,1
O=C(Nc1ccc2c(c1)OCO2)c1ccc2c(c1)OCO2,-3,67*,85*,9,86*
O=C1c2ccccc2C(=O)C1(O)O,x,62*,44,x,57*
COC1=CC(=O)c2nc(Cl)ccc2C1=O,6,x,x,88*,x
O=C(Nc1ccccc1)O[C@@H]1C[C@H]2CCCC(=O)N3CC[C@@H](C1)[C@@H]23,1,x,x,25,x
O=C(NN=Cc1c(O)ccc2ccccc12)C1CC1,-85,x,x,-5,x
CC(=O)Nc1ccc(NC(=O)Oc2ccccc2)cc1,2,-1,5,-49,-12
COC(=O)c1cccc(NC(=O)c2ccc(OC)c(Cl)c2)c1,0,6,8,12,-13
O=C(O)c1ccccc1NS(=O)(=O)c1ccc(N/N=C/c2ccc(O)c(O)c2)c([N+](=O)[O-])c1,1,x,x,53*,x
C[C@H]1CN([C@@H](C)CO)S(=O)(=O)c2ccc(Br)cc2O[C@H]1CN(C)C(=O)Cc1ccncc1,-1,x,x,7,x
Nc1nc(-c2ccccc2)c(N=Nc2ccccc2Cl)s1,9,-7,-5,66*,-11
N#CCCN(Cc1ccccc1)C(C(=O)NC1CCCCC1)c1ccnc2ccccc12 (stereo not given),0,x,x,20,x
CC(=O)c1cccc(NC(=O)c2ccc3c(c2)OCO3)c1,0,-15,17,17,12
CCCc1[nH]n(-c2nc3ccccc3s2)c(=O)c1C=NCCCOC,1,0,8,20,-4
CN1CCSc2ccc(C(=O)Nc3cccc(F)c3)cc21,-38,83*,90*,-418,94*
Cc1[nH]n(-c2ccccc2)c(=O)c1N=Nc1ccc(F)cc1,2,6,6,38,-3
COc1cc(/C=N/Nc2cccc3cccnc23)cc(OC)c1O,-59,-3,-5,-46,10
COc1ccc(C2C(C#N)=C(/N=C/N3CCN(C)CC3)OC3=C2C(=O)CC(C)(C)C3)cc1OC (stereo not given),0,-7,50*,5,-27
CCCc1ccc(C(=O)NC(=O)c2ccccc2O)cc1,-1,62*,21,6,73*
O=C(N/N=C\c1cc(Cl)ccc1O)c1ccc(S(=O)(=O)N2CCCCC2)cc1,51*,1,7,9,9
Cc1cc(Cl)ccc1C(O)c1ncc(-c2ccc(F)cc2)[nH]1 (stereo not given),1,x,x,4,x
C=CCn1c(O)c(N=Nc2ccccc2[N+](=O)[O-])c2ccccc21,5,x,x,46*,x
O=C1c2cc([N+](=O)[O-])ccc2-c2cc(Br)c(N=C(NO)C(F)(F)F)cc21,69*,x,x,15,x
COc1ccc(N(CC(=O)NCc2cccnc2)S(=O)(=O)c2ccc(C)c([N+](=O)[O-])c2)cc1,2,7,6,8,3
SMILES,SENP1 FRET inh,SENP8 block-1,SENP7 inh,SENP8 block-2,SENP6 inh
Cc1sc2nc3c4ccccc4c(NCc4ccco4)nn3c(=O)c2c1C,-54,71*,76*,-485,72*
COc1ccc([N+](=O)[O-])cc1C(=O)C(=O)c1ccccc1,4,-12,-15,44*,-11
CCOC(=O)c1ccc(CNC(=O)c2cc(COc3ccccc3SC)on2)o1,-1,18,-10,10,32
CCOc1ccccc1Nc1nc(-c2sc(NC(=O)c3ccccc3)nc2C)cs1,x,59*,64*,x,72*
Cc1ccc(NC(=O)Nc2cccc(Cl)c2)c(C(=O)O)c1,3,73*,69*,-367,45
C[C@@H]1CN([C@@H](C)CO)C(=O)c2cc(NC(=O)C3CC3)ccc2O[C@@H]1CN(C)Cc1ccc(Cl)c(Cl)c1,-2,4,1,-5,10
COC(=O)c1ccc(N=Nc2c(C)[nH]n(-c3ccccc3)c2=O)cc1,2,1,1,33,3
CC1=C2C3OC(=O)C(C)C3CCC2(C)C=C(Cl)C1=O (stereo not given),0,x,x,5,x
CC(=O)NN1C(=O)/C(=C/c2ccc(Br)o2)SC1=S,43*,-6,-6,44*,-1
COC(=O)C1=C(C(=O)OC)SC(=C2C(=S)C(C)(C)N(C(=O)C(C)C)c3ccccc32)S1,5,1,8,46*,2
Cc1cc[n+](-c2[nH]c(=O)sc2/C=N/N=C(\[O-])c2ccccc2)cc1C,40*,x,x,7,x
Cc1cccc2cc3c(N)c(C(=O)Nc4ccc(N5CCOCC5)cc4)sc3nc12,65*,4,1,27,-13
CCOc1cc(N2CCOCC2)c(OCC)cc1NC(=O)CSc1ncccc1C(=O)O,4,-3,6,16,-6
CCCCNc1ccc2nsnc2c1[N+](=O)[O-],-34,-4,20,11,67*
Cc1cc(Oc2ccc(-c3nnc(-c4ccccc4)o3)cc2[N+](=O)[O-])ccc1Cl,0,-4,-2,21,-4
N#C/C(=C\c1ccccc1O)C(=O)Nc1cccnc1,-2,51*,75*,3,77*
COc1ccc(OC)c2nc(-c3ccc4c(c3)OCO4)ccc12,-6,-8,0,-291,9
Oc1ccc(/C=N/N=C(c2ccccc2)c2ccccc2)c(O)c1O,-32,x,x,34*,x
CNc1nc2cc([N+](=O)[O-])c([N+](=O)[O-])cc2nc1NC,43*,x,x,11,x
Cc1cc(-c2csc(NC(=O)c3ccc(=O)n(C)n3)n2)c(C)n1CC1CCCO1 (stereo not given),6,-8,-1,43*,1
O=C1NC[C@@H](CCCCN2CCN(CCc3ccccc3)C(=O)C2=O)N(CCC2CCCCC2)C1=O,1,x,x,16,x
CCOc1ccc2[nH]c(=O)c(C(c3nnnn3CC3CCCO3)N3CCc4ccccc4C3)cc2c1 (stereo not given),10,3,15,-197,16
COc1ccc(N2CCN(C(=O)c3ccc(C)c(Cl)c3)CC2)cc1,5,5,0,40*,9
Cc1c(-c2ccccc2)cnc2c(C)cccc12,1,-8,-5,8,-11
O=C(Nc1n[nH]c(=S)s1)c1ccc2ccccc2c1,2,82*,63*,-17,91*
SMILES,SENP1 FRET inh,SENP8 block-1,SENP7 inh,SENP8 block-2,SENP6 inh
COc1cccc2c1C(=O)c1c(O)c3c(c(O)c1C2=O)C[C@@](O)(C(=O)CO)C[C@@H]3OC1CC(N)C(O)C(C)O1 (stereo not given in full),97,x,x,94*,x
Cc1cc(C(=O)NCc2ccc(F)cc2)c2ccccc2n1,0,5,6,-50,-30
Cc1noc(COc2ccccc2OCC(N)=O)n1,2,0,-2,17,-14
CCc1cc2c(=O)c(-c3nc(C)cs3)coc2cc1O,-8,38,77*,-16,66*
Cn1c(CCn2ccccc2=O)nc2cc(NC(=O)COc3ccccc3)ccc21,3,3,6,22,2
Cc1cccc(-n2cc(-c3ccc([N+](=O)[O-])cc3)[nH]c2=S)c1,23,12,13,12,34
Cc1cc(Br)ccc1NC(=O)CN(C)C(=O)CN1C(=O)NC(C)(C2CC2)C1=O (stereo not given),1,-3,4,11,6

# From PubChem BioAssay
